Screens (PubChem)
TDP2 absorb = TDP2 (human) inhibition, absorbance primary screen | O95551 | recombinant TDP2, T5PNP hydrolysis, p-nitrophenol absorbance 415 nm | inhibition, % at 12.8 µM | actives 0.34% (n = 370,000);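 active = inhibition above the mean of all tested compounds plus 3 SD, set per campaign, cut at about 25% in these data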;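 also: 0% = DMSO with enzyme and 100% = buffer with substrate but no TDP2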
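System – recombinant human TDP2 · Quantity – TDP2 enzyme at 120 nM final · Doses – single concentration, 12.8 µM nominal, with 1% DMSO · Incubation – 2 h at 37 °C · Measured by – epi absorbance of p-nitrophenol freed from T5PNP by hydrolysis · Read-out – % inhibition relative to enzyme-containing and enzyme-free wells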
ASAP1 inh = inhibitors of human ASAP1 ArfGAP activity; Q9ULH1; ASAP1-stimulated ARF1 GTP hydrolysis, GDP FP detection; inhibition, % at 16.5 µM; actives 0.19% (n = 360,000); AID 624377;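 also: 0% = vehicle with enzyme and substrate and 100% = no enzyme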
ARFGAP1 inhibitor = rat ARFGAP1 inhibition; Q62848; inhibition, % at 16.5 µM; Arfgap1-stimulated ARF1 GTP hydrolysis, GDP FP detection; actives 0.26% (n = 360,000);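 active = inhibition above a per-plate limit, mean inhibition of low control wells plus 3 SD, cut at about 25% in these data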;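 also: 0% = DMSO wells with enzyme and 100% = wells lacking Arfgap1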
Target sequence (Q62848 1-136 limits assumed): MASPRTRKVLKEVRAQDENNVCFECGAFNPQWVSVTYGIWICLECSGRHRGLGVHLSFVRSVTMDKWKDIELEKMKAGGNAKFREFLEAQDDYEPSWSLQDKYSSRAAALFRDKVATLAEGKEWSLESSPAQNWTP
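Assay system: purified rat His6-Arfgap1 residues 1-136 (GAP domain); Reagent: human Δ17 ARF1 bound to GTP; Dosing: 16.5 µM single point, 1.26% DMSO; Times: GTP hydrolysis reaction 2 h at 25 °C; Signal: FP, GDP Alexa 633 tracer displaced from anti-GDP antibody, 620/688 nm; Measure: % inhibition from polarization.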
LEDGF integ inh = blocks HIV-1 LEDGF/p75-dependent DNA integration; inhibition, % at 3.7 µM; actives 0.64% (n = 370,000); TR-FRET IN-LEDGF/p75 DNA integration, Eu/Cy5;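 active = inhibition above the screen-wide mean plus 3 SD, cut at about 13% in these data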;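 also: signal is the Cy5 over europium emission ratio at 671 and 618 nm; 0% = plate median of compound wells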
CASP6 VEID inh = caspase-6 (human) enzyme inhibition. purified caspase-6, Z-VEID-R110 cleavage fluorescence. inhibition, % at 12.5 µM. actives 0.53% (n = 350,000). AID 686996;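 active = mean inhibition across replicates at least about 35%, with every replicate also reaching that limit, limit read from the data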;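 also: 0% = median of neutral control wells and 100% = no fluorescence left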
Target sequence (P55212 24-179 limits assumed): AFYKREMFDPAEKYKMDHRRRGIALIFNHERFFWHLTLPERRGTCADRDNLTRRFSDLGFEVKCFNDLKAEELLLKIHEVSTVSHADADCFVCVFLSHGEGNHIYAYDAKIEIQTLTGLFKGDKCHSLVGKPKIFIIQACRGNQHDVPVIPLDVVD
Target sequence (P55212 194-293 limits assumed): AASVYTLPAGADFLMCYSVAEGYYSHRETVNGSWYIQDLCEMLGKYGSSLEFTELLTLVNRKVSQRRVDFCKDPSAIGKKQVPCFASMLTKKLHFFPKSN
TDP2 inh conf = confirmation of human TDP2 inhibitors; inhibition, % at 12.8 µM; AID 743263; shares compounds with TDP2 absorb; actives 22% (n = 1,100); recombinant human TDP2, absorbance read-out;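 also: 0% = vehicle with enzyme and 100% = no enzyme buffer only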
* marks the source's active call; other numbers are inactive results; . = no result shown. Only some compounds are listed: those with a hit (about 1.3% of all), similar ones and a draw of the others. Rule as the data show it, unless noted: active = inhibition above about 25%; inactive = the rest.

SMILES | TDP2 absorb | ASAP1 inh | ARFGAP1 inhibitor | LEDGF integ inh | CASP6 VEID inh | TDP2 inh conf
O=C(O)CN1C(=O)/C(=C/c2ccc(SCc3ccccc3)o2)SC1=S | 26* | -10 | -11 | 11 | 52* | 3
CN(C)c1ccc(C=c2c3ccccc3n3c2cc(-c2ccccc2)[n+]3C)cc1 | 30* | 10 | 2 | 12 | 19 | 10
COc1c(F)c(F)cc2c(=O)c(C(=O)O)cn(C3CC3)c12 | 26* | -3 | 2 | -3 | -1 | 1
O=C(NC(=S)Nc1ccccc1Cl)c1cncc(Br)c1 | 27* | 9 | 4 | 0 | -2 | -4
Cc1ccc(-n2cccc2/C=C2/C(=N)N3C(=NC2=O)SN=C3S(C)(=O)=O)cc1 | 4 | -20 | 0 | 3 | . | .
CC1CCCC(C)N1C(=O)COC(=O)/C=C/c1ccco1 (stereo unspecified) | -2 | 4 | 16 | -1 | 16 | .
CN(C)c1ccc(C=C2C=C(c3ccccc3)OC2=O)cc1 | 3 | 0 | 4 | -3 | -2 | .
COc1cc2c(c(OC)c1O)C(=O)CO2 | 25* | 9 | -2 | -4 | 4 | -4
Cc1c(Cc2ccccc2)c(=O)oc2cc(OCC(=O)c3ccccc3)ccc12 | -27 | 21 | -6 | 3 | . | .
CCN(CCCNS(=O)(=O)c1cc(-c2cc(C)no2)ccc1C)Cc1ccccc1 | 47* | -4 | 7 | -2 | -12 | -1
Cc1cc(-c2ccc(C)c(S(=O)(=O)NCc3ccc(OC(C)C)cc3)c2)on1 | 32* | -7 | 10 | 0 | 6 | 0
Cc1ccc(S(=O)(=O)Nc2ccc3c(c2)C(=O)N([C@H](C)CO)C[C@H](C)[C@H](CN(C)CC2CCCCC2)O3)cc1 | . | . | . | . | 0 | .
COCC(=O)N/N=C/c1c(C)[nH]n(-c2ccccc2)c1=O | 32* | 0 | -8 | 4 | 0 | 2
Cc1[nH]n(-c2ccccc2)c(=O)c1/C=N/N(C)c1ccccc1 | 42* | 13 | 10 | 5 | . | 9
O=C(CN1CCOCC1)NCc1ccc(F)cc1 | 5 | -3 | 2 | -4 | 2 | .
Cc1cc(C(=O)COC(=O)c2n[nH]c(=O)c3ccccc23)c(C)n1C | 19 | 1 | 13 | 3 | 4 | .
COc1ccc(-c2[nH][nH]c(=O)c2NC(=O)c2ccc(C)cc2)cc1 | 25* | 5 | -2 | 2 | 4 | 30*
Cc1noc(C)c1NC(=O)N(C)C[C@H]1Oc2ncc(C#CC3CC3)cc2C(=O)N([C@H](C)CO)C[C@@H]1C | . | . | . | . | 1 | .
O=C1CCCC2=C1C1(O)C(=O)c3ccccc3C1(O)O2 (stereo unspecified) | 53* | 14 | 7 | 2 | . | 59*
Cc1ccc(NC2=C/C(=N/S(=O)(=O)c3cccs3)c3ccccc3C2=O)cc1 | 36* | 33* | 7 | 2 | 2 | 41*
COc1cccc(C2/C(=C(\O)c3ccc4c(c3)OCCO4)C(=O)C(=O)N2CC2CCCO2)c1 (stereo unspecified) | 35* | 2 | 4 | 1 | -2 | 3
CCN(CC)CCNC(=O)c1c(O)c2cc(OC)c(OC)cc2[nH]c1=O | 25* | 10 | -9 | 3 | . | 5
O=C(c1ccc2c(c1)[nH]c(=S)n1c3ccccc3nc21)N1CCN(c2cccc(Cl)c2)CC1 | 21 | -2 | 1 | 1 | 2 | .
C[C@H](CO)N1C[C@H](C)[C@@H](CN(C)C(=O)NC2CCCCC2)Oc2ccc(NC(=O)CCN3CCOCC3)cc2C1=O | . | . | . | . | -1 | .
NC(=O)c1cc2ccccc2o/c1=N\NC(=O)c1ccncc1 | 32* | -9 | 12 | 5 | 0 | 0
Cc1ccc(CNC(=O)CN(C(=O)C2(C)CC(=O)N=C3C=CC=CN32)c2cc(C)ccc2C)cc1 (stereo unspecified) | 26* | 4 | -14 | 0 | -2 | 6
C[C@H]1CN([C@@H](C)CO)C(=O)c2cccc(NS(=O)(=O)c3cccs3)c2O[C@@H]1CN(C)Cc1ccc(Cl)c(Cl)c1 | . | . | . | . | 1 | .
O=C1N(c2ccccc2)c2ccccc2[C@]12C[C@H](O)CO2 | 3 | -8 | -9 | 1 | -1 | .
Cc1ccnc(SC2CC(=O)N(c3ccc(C(C)C)cc3)C2=O)n1 (stereo unspecified) | -3 | 7 | -4 | -1 | 8 | .
CN1C(=O)NC(c2ccccc2[N+](=O)[O-])C2=C1CC(C)(C)CC2=O (stereo unspecified) | 31* | 10 | 5 | 4 | 16 | 13
